Tests used:
[1] = Drug metabolism in New Zealand White rabbit liver S9 fraction assessed per mg/ml of protein at 0.5 mM after 24 hrs by LC-MS/MS analysis in presence of 5 mM UDPGA; assay type: ADME, subcellular, Oryctolagus cuniculus; settings: read-out: Drug metabolism
Outline: (§1)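 Optimization incubations with rabbit or calf liver microsomes or rabbit S9. Final substrate was 0.2, 0.5 or 2 mM, from DMSO stocks diluted 100-fold. Protein was 1 or 4 mg/mL and UDPGA 5 or 25 mM. Other components were 100 mM potassium phosphate pH 7.4 and an NADPH regenerating system. Microsomes were pre-treated on ice with alamethicin. Reactions ran at 37 °C, were stopped with methanol, processed, and analysed by LC/MS.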

[2] = Drug metabolism in New Zealand White rabbit liver S9 fraction assessed per 4 mg/ml of protein at 2 mM after 24 hrs by LC-MS/MS analysis in presence of 25 mM UDPGA; assay type: ADME, subcellular, Oryctolagus cuniculus; settings: read-out: Drug metabolism; outline: as §1
[3] = Activity at human recombinant glucuronyl transferase at 100 uM after 1 to 24 hrs by LC-MS/MS analysis in presence of UDPGA; assay type: ADME
Outline: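 Recombinant human UDP-glucuronyl transferases. The mix held 100 mM potassium phosphate pH 7.4, 3.3 mM MgCl2, 5 mM UDPGA, and enzyme protein at 0.025–1 mg/mL depending on the enzyme. Substrate came from a 10 mM methanol stock. Mixtures were pre-warmed 5 min at 37 °C, the enzyme was added, and they were shaken at 37 °C for 1, 6 or 24 h. Methanol quench, centrifugation, filtration, drying, resuspension, LC/MS.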

[4] = Drug metabolism in New Zealand White rabbit liver microsomes assessed per mg/ml of protein at 0.5 mM after 24 hrs by LC-MS/MS analysis in presence of 25 mM UDPGA; assay type: ADME, Oryctolagus cuniculus, Microsome; settings: read-out: Drug metabolism; outline: as §1
[5] = test system: Liver microsomes; experiment: Drug metabolism in human liver microsomes assessed as M5 metabolite level at 100 uM after 4 hrs by LC/MS analysis in presence of UDPGA; assay type: ADME, Microsome
Outline: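 Human liver microsomes under the screening protocol. Mix: 0.50 mg protein in 0.5 mL, 100 mM potassium phosphate pH 7.4, NADPH regenerating system, 5 mM UDPGA, 5 mM D-saccharic acid lactone. Microsomes were pre-incubated with alamethicin and the mix pre-warmed 5 min at 37 °C. After 4 h at 37 °C, the reaction was diluted with cold methanol and centrifuged. The filtered supernatant went to analytical HPLC; the M5 fraction was taken for MS/MS.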

[6] = Drug metabolism in New Zealand White rabbit liver microsomes assessed per mg/ml of protein at 0.2 mM after 24 hrs by LC-MS/MS analysis in presence of 5 mM UDPGA; assay type: ADME, Oryctolagus cuniculus, Microsome; settings: read-out: Drug metabolism; outline: as §1
[7] = Drug metabolism in New Zealand White rabbit liver S9 fraction assessed per mg/ml of protein at 0.5 mM after 24 hrs by LC-MS/MS analysis in presence of 25 mM UDPGA; assay type: ADME, subcellular, Oryctolagus cuniculus; settings: read-out: Drug metabolism; outline: as §1
[8] = Drug metabolism in New Zealand White rabbit liver S9 fraction assessed per 4 mg/ml of protein at 0.5 mM after 24 hrs by LC-MS/MS analysis in presence of 25 mM UDPGA; assay type: ADME, subcellular, Oryctolagus cuniculus; settings: read-out: Drug metabolism; outline: as §1
[9] = Drug metabolism in New Zealand White rabbit liver S9 fraction assessed per mg/ml of protein at 2 mM after 24 hrs by LC-MS/MS analysis in presence of 25 mM UDPGA; assay type: ADME, subcellular, Oryctolagus cuniculus; settings: read-out: Drug metabolism; outline: as §1
[10] = Drug metabolism in New Zealand White rabbit liver microsomes assessed per 4 mg/ml of protein at 2 mM after 24 hrs by LC-MS/MS analysis in presence of 5 mM UDPGA; assay type: ADME, Oryctolagus cuniculus, Microsome; settings: read-out: Drug metabolism; outline: as §1
[11] = Drug metabolism in New Zealand White rabbit liver microsomes assessed per mg/ml of protein at 0.5 mM after 24 hrs by LC-MS/MS analysis in presence of 5 mM UDPGA; assay type: ADME, Oryctolagus cuniculus, Microsome; settings: read-out: Drug metabolism; outline: as §1
[12] = Drug metabolism in New Zealand White rabbit liver microsomes assessed per mg/ml of protein at 2 mM after 24 hrs by LC-MS/MS analysis in presence of 5 mM UDPGA; assay type: ADME, Oryctolagus cuniculus, Microsome; settings: read-out: Drug metabolism; outline: as §1
[13] = Drug metabolism in New Zealand White rabbit liver S9 fraction assessed per 4 mg/ml of protein at 0.5 mM after 24 hrs by LC-MS/MS analysis in presence of 5 mM UDPGA; assay type: ADME, subcellular, Oryctolagus cuniculus; settings: read-out: Drug metabolism; outline: as §1
[14] = Drug metabolism in New Zealand White rabbit liver S9 fraction assessed per mg/ml of protein at 0.2 mM after 24 hrs by LC-MS/MS analysis in presence of 5 mM UDPGA; assay type: ADME, subcellular, Oryctolagus cuniculus; settings: read-out: Drug metabolism; outline: as §1
[15] = Drug metabolism in New Zealand White rabbit liver S9 fraction assessed per mg/ml of protein at 2 mM after 24 hrs by LC-MS/MS analysis in presence of 5 mM UDPGA; assay type: ADME, subcellular, Oryctolagus cuniculus; settings: read-out: Drug metabolism; outline: as §1
[16] = Drug metabolism in New Zealand White rabbit liver S9 fraction assessed per 4 mg/ml of protein at 2 mM after 24 hrs by LC-MS/MS analysis in presence of 5 mM UDPGA; assay type: ADME, subcellular, Oryctolagus cuniculus; settings: read-out: Drug metabolism; outline: as §1
[17] = Drug metabolism in New Zealand White rabbit liver microsomes assessed per mg/ml of protein at 2 mM after 24 hrs by LC-MS/MS analysis in presence of 25 mM UDPGA; assay type: ADME, Oryctolagus cuniculus, Microsome; settings: read-out: Drug metabolism; outline: as §1
[18] = Drug metabolism in calf liver microsomes assessed per 4 mg/ml of protein at 2 mM after 24 hrs by LC-MS/MS analysis in presence of 5 mM UDPGA; assay type: ADME, Bos taurus, Microsome; settings: cattle, read-out: Drug metabolism; outline: as §1
[19] = Drug metabolism in New Zealand White rabbit liver microsomes assessed per mg/ml of protein at 0.2 mM after 24 hrs by LC-MS/MS analysis in presence of 25 mM UDPGA; assay type: ADME, Oryctolagus cuniculus, Microsome; settings: read-out: Drug metabolism; outline: as §1
[20] = Drug metabolism in New Zealand White rabbit liver microsomes assessed per 4 mg/ml of protein at 0.5 mM after 24 hrs by LC-MS/MS analysis in presence of 25 mM UDPGA; assay type: ADME, Oryctolagus cuniculus, Microsome; settings: read-out: Drug metabolism; outline: as §1
[21] = Drug metabolism in calf liver microsomes assessed per 4 mg/ml of protein at 0.5 mM after 24 hrs by LC-MS/MS analysis in presence of 5 mM UDPGA; assay type: ADME, Bos taurus, Microsome; settings: cattle, read-out: Drug metabolism; outline: as §1
[22] = Drug metabolism in New Zealand White rabbit liver microsomes assessed per 4 mg/ml of protein at 2 mM after 24 hrs by LC-MS/MS analysis in presence of 25 mM UDPGA; assay type: ADME, Oryctolagus cuniculus, Microsome; settings: read-out: Drug metabolism; outline: as §1
[23] = Drug metabolism in New Zealand White rabbit liver S9 fraction assessed per mg/ml of protein at 0.2 mM after 24 hrs by LC-MS/MS analysis in presence of 25 mM UDPGA; assay type: ADME, subcellular, Oryctolagus cuniculus; settings: read-out: Drug metabolism; outline: as §1
[24] = Drug metabolism in New Zealand White rabbit liver S9 fraction assessed per 20 mg of protein at 1 mM after 24 hrs by LC/MS analysis in presence of UDPGA; assay type: ADME, subcellular, Oryctolagus cuniculus; settings: read-out: Drug metabolism
Outline: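 Scale-up reaction with rabbit liver S9. Each mix was 10 mL with 20 mg S9 protein, 100 mM potassium phosphate pH 7.4, 1 mM substrate (from a 0.1 M DMSO stock), an NADPH regenerating system (1.3 mM NADP+, 3.3 mM glucose-6-phosphate, 0.4 U/mL G6PDH, 3.3 mM MgCl2) and 10 mM UDPGA. Six parallel vials were shaken 24 h at 37 °C, then pooled, methanol-quenched, and passed through C18 SPE and prep HPLC.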

[25] = Drug metabolism in calf liver microsomes assessed per mg/ml of protein at 2 mM after 24 hrs by LC-MS/MS analysis in presence of 5 mM UDPGA; assay type: ADME, Bos taurus, Microsome; settings: cattle, read-out: Drug metabolism; outline: as §1
[26] = Drug metabolism in New Zealand White rabbit liver microsomes assessed per 4 mg/ml of protein at 0.5 mM after 24 hrs by LC-MS/MS analysis in presence of 5 mM UDPGA; assay type: ADME, Oryctolagus cuniculus, Microsome; settings: read-out: Drug metabolism; outline: as §1

COc1cc(OC)c2c(=O)[nH]c(-c3cc(C)c(OCCO)c(C)c3)nc2c1 [APABETALONE]
metabolised at 24 h, 500 µM [1]: 23.2%
metabolised at 24 h, 2000 µM [2]: 35.2%
Activity [3]: < 1%
metabolised at 24 h, 500 µM [4]: 49.4%
Drug metabolism [5]: Active
metabolised at 24 h, 200 µM [6]: 34.6%
metabolised at 24 h, 500 µM [7]: 25.7%
metabolised at 24 h, 500 µM [8]: 41.3%
metabolised at 24 h, 2000 µM [9]: 16.7%
metabolised at 24 h, 2000 µM [10]: 30%
metabolised at 24 h, 500 µM [11]: 39.5%
metabolised at 24 h, 2000 µM [12]: 38.4%
metabolised at 24 h, 500 µM [13]: 33%
metabolised at 24 h, 200 µM [14]: 22.3%
metabolised at 24 h, 2000 µM [15]: 17.5%
metabolised at 24 h, 2000 µM [16]: 30.3%
metabolised at 24 h, 2000 µM [17]: 39.7%
metabolised at 24 h, 2000 µM [18]: 50.1%
metabolised at 24 h, 200 µM [19]: 49.7%
metabolised at 24 h, 500 µM [20]: 54.3%
metabolised at 24 h, 500 µM [21]: 56%
metabolised at 24 h, 2000 µM [22]: 48.9%
metabolised at 24 h, 200 µM [23]: 21.4%
metabolised at 24 h, 1000 µM [24]: 22%
metabolised at 24 h, 2000 µM [25]: 40.9%
metabolised at 24 h, 500 µM [26]: 24.1%

Source: ChEMBL document CHEMBL2390913, “In vitro biosynthesis, isolation, and identification of predominant metabolites of 2-(4-(2-hydroxyethoxy)-3,5-dimethylphenyl)-5,7-dimethoxyquinazolin-4(3H)-one (RVX-208)” (Eur J Med Chem, 2013)
